Data on 28 compounds can be found in ChEMBL document CHEMBL1136979, “Discovery of 4-anilino-N-methylthieno[3,2-d]pyrimidines and 4-anilino-N-methylthieno[2,3-d]pyrimidines as potent apoptosis inducers” (Bioorg Med Chem Lett, 2009).

The subject of data set [1] is T47D. Description: Induction of apoptosis in human T47D cells assessed as caspase activation after 48 hrs by HTS assay. The format is functional, cell-based. The method, boiled down:
(§1)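 Cell-based caspase activation HTS assay that reads cleavage of a fluorescent caspase-3 substrate in human breast cancer T47D or non-small cell lung cancer H1299 cells. Cells were exposed to compound for 48 h. EC50 is the mean ± SEM of three or more experiments.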

Data set [2] deals with NCI-H1299. The data set is described as follows: Induction of apoptosis in human H1299 cells assessed as caspase activation after 48 hrs by HTS assay. In kind it is functional, cell-based. The following applies: NCI-H1299, 48 h. The method, boiled down:
as §1

Data set [3] in a line: Inhibition of tubulin polymerization by high-throughput assay.
The test system of data set [4] is MX1. The data set is described as follows: Antitumor activity against human MX1 cells xenografted in iv dosed Crl:Nu/Nu-nuBR mouse assessed as tumor growth inhibition administered as single dose. The format is functional, organism-based. The method, boiled down: (§2)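 Nude (Crl:Nu/Nu-nuBR) mice bore established MX-1 xenografts of about 100 mm³. Compound was given iv as single doses of 35, 50 or 75 mg/kg on day 1, or at 7 mg/kg daily on days 1–5, against a vehicle group. Tumor growth inhibition was assessed against vehicle, with significance by Student's t-test.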

Data set [5] concerns Mus musculus. The data set is described as follows: Toxicity in Crl:Nu/Nu-nuBR mouse assessed as maximum body weight decrease at 75 mg/kg, iv administered as single dose. Also noted: dose 75 mg/kg, route intravenous; scale not given: the % may be the effect or the level left. The settings on record: in vivo. The format is organism-based.
The subject of data set [6] is MX1. The data set is described as follows: Antitumor activity against human MX1 cells xenografted in Crl:Nu/Nu-nuBR mouse assessed as tumor growth inhibition at 75 mg/kg, iv administered as single dose. In kind it is functional. The following applies: read-out: TGI. Put shortly: as §2

The structures appear in SMILES notation.

As for `COc1ccc(N(C)c2ncnc3ccsc23)cc1OC`, the EC50 in data set [1] was 1700 nM; in data set [2] it was 2800 nM.

Take `COc1ccc(N(C)c2nc(C)nc3sc(C)c(C)c23)cc1`: the EC50 in data set [1] stood at 21 nM; in data set [2], 91 nM. The same compound had an IC50 in data set [3] below 1000 nM.

As to `COc1ccccc1N(C)c1ncnc2ccsc12`, the EC50 in data set [1] and in data set [2] was above 10000 nM throughout.

With `COc1ccc(N(C)c2nc(C)nc3ccccc23)cc1` [VERUBULIN], the results for the EC50 in data set [1] and in data set [2] were 2 nM and 6 nM, respectively.

On to `COc1ccc(N(C)c2ncnc3ccsc23)cc1`, for which the results for the EC50 in data set [1] and in data set [2] were 52 nM and 240 nM, respectively. The IC50 in data set [3] is below 1000 nM.

On to `COc1ccc(N(C)c2nc(C)nc3sccc23)cc1`, for which the Activity result in data set [4] was “Dose-dependent effect”; in data set [5], below 10%. The EC50 in data set [1] was 8 nM; in data set [2], 16 nM. The compound also came in with an IC50 in data set [3] below 1000 nM. Further, the inhibition in vivo at 75 mg/kg in data set [6] came out at 90%.

As for `COc1ccc(N(C)c2nc(-c3ccccc3)nc3ccsc23)cc1`, the EC50 in data set [1] was 340 nM; in data set [2], 630 nM.

Take `COc1ccc(Nc2nc(C)nc3scc(C)c23)cc1`: the EC50 in data set [1] and in data set [2] was above 10000 nM each time.

As to `COc1ccc(OC)c(N(C)c2ncnc3ccsc23)c1`, the values for the EC50 in data set [1] and in data set [2] were 2600 nM and 5000 nM, respectively.

As to `c1nc(NCc2ccc3c(c2)OCO3)c2sccc2n1`, the concentration for a half-maximal effect (EC50) in data set [1] and in data set [2] was above 10000 nM in each case.

For `COc1cc2c(c(OC)c1OC)-c1ccc(OC)c(=O)cc1[C@@H](NC(C)=O)CC2` [COLCHICINE], the EC50 in data set [1] amounted to 9 nM; in data set [2], 50 nM. The compound further came in with an IC50 in data set [3] of 500 nM.

For the compound `COc1ccc(N(C)c2ncnc3cc(I)sc23)cc1`, the EC50 in data set [1] and in data set [2] was above 10000 nM each time.

In the case of `c1ccc(-c2cc3ncnc(Nc4ccc5c(c4)OCO5)c3s2)cc1`, the EC50 in data set [1] and in data set [2] was above 10000 nM throughout.

As for `COc1ccc(N(C)c2nc(C)nc3scc(C)c23)cc1`, the EC50 in data set [1] is 4 nM; in data set [2], 15 nM. In data set [3], the IC50 is below 1000 nM.

Consider `COc1ccc(N(C)c2ncnc3sccc23)cc1`, for which the results for the EC50 in data set [1] and in data set [2] were 22 nM and 44 nM, respectively. The half-maximal inhibitory concentration (IC50) in data set [3] is below 1000 nM.

Take `COc1ccc(N(C)c2nccc3ccsc23)cc1`: the EC50 in data set [1] and in data set [2] was above 10000 nM in each case.

With `COC(=O)c1ccc(N(C)c2ncnc3ccsc23)cc1`, the EC50 was 190 nM in data set [1] and 340 nM in data set [2].

In the case of `COc1ccc(N(C)c2nc(C)nc3c(C)csc23)cc1`, the EC50 worked out at 240 nM in data set [1] and 310 nM in data set [2].

On to `COc1cc(OC)cc(N(C)c2ncnc3ccsc23)c1`, for which the EC50 in data set [1] and in data set [2] was above 10000 nM each time.

As to `COc1ccc(N(C)c2ncnc3cc(-c4cccnc4)sc23)cc1`, the EC50 in data set [1] and in data set [2] was above 10000 nM each time.

Take `COc1ccc(N(C)c2ncnc3c(C)csc23)cc1`: the EC50 in data set [1] and in data set [2] was 560 nM in each case.

For the compound `COc1cccc(N(C)c2ncnc3ccsc23)c1`, the EC50 in data set [1] and in data set [2] was above 10000 nM throughout.

Turning to `COc1ccc(N(C)c2ncnc3scc(C)c23)cc1`, the EC50 turned out to be 15 nM in data set [1] and 25 nM in data set [2]. In data set [3], this compound gave an IC50 below 1000 nM.

As to `COc1ccc(Nc2ncnc3ccsc23)cc1`, the EC50 in data set [1] and in data set [2] was above 10000 nM throughout.

For the compound `COc1ccc(N(C)c2nc(C)nc3ccsc23)cc1`, the results for the EC50 in data set [1] and in data set [2] were 14 nM and 32 nM, respectively. The IC50 in data set [3] is below 1000 nM.

Turning to `c1ccc(-c2cc3ncnc(NCc4ccc5c(c4)OCO5)c3s2)cc1`, the values for the EC50 in data set [1] and in data set [2] were 1000 nM and 700 nM, respectively.

With `COc1ccc(N(C)c2ncnc3sc(C)c(C)c23)cc1`, the EC50 in data set [1] was 24 nM; in data set [2] it was 53 nM. Moreover, the IC50 in data set [3] was below 1000 nM.

Turning to `COc1ccc(Nc2ncnc3scc(C)c23)cc1`, the half-maximal effective concentration (EC50) in data set [1] and in data set [2] was above 10000 nM throughout.
